Assay results from ChEMBL document CHEMBL1139032, “Design and modular parallel synthesis of a MCR derived alpha-helix mimetic protein-protein interaction inhibitor scaffold” (Bioorg Med Chem Lett, 2006).
Activity calls are given as the source filed them. The calls are words filed in the database; no cut-off is given here.

Key:
[1] = target: T1, Bcl-2-like protein 2 (Homo sapiens, UniProt Q92843); test: Inhibition of Bclw by FP assay
T1 sequence (Q92843 whole entry): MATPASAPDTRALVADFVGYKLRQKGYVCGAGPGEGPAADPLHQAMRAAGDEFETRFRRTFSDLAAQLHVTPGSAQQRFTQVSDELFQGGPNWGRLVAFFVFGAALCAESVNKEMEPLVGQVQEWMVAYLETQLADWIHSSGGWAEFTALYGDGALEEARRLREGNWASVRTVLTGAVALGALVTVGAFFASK
Procedure, shortened: (§1)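 Run in 20 mM potassium phosphate pH 7.4 with 1 mM EDTA, 50 mM NaCl and 0.05% Pluronic F-68, at 10% final DMSO. Polarization read at ex 485/em 535 nm after 2 h at room temperature.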

[2] = target: Apoptosis regulator Bcl-2 (Homo sapiens) (UniProt P10415); test: Inhibition of Bcl2 by FP assay; procedure, shortened: as §1
[3] = system: HL-60; test: Antiproliferative activity against HL60 cells by WST-1 assay; details: Homo sapiens
[4] = target: Bcl-2-like protein 1 (Homo sapiens) (UniProt Q07817); test: Inhibition of BclXL by FP assay; procedure, shortened: as §1
Sequence of Bcl-2-like protein 1 (Homo sapiens) (Q07817 whole entry): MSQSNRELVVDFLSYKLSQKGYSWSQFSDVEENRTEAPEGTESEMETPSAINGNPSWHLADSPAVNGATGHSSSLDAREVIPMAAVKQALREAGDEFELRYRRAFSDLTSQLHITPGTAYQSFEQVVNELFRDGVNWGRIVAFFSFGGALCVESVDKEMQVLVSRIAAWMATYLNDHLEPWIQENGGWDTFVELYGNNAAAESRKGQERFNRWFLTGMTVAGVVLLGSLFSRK

Sequence of Apoptosis regulator Bcl-2 (Homo sapiens) (P10415 whole entry): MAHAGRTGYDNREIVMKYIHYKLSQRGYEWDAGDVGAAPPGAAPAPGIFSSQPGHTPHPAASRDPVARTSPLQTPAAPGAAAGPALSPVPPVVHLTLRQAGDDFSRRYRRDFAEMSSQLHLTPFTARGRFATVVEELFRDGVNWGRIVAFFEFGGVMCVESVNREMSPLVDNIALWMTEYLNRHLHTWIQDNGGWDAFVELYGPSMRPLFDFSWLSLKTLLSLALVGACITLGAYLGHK

| IC50 [1] [µM] | Activity [2] | GI50 [3] [µM] | Activity [4] | SMILES |
| --- | --- | --- | --- | --- |
| 14 | inactive | 12.5 | inactive | CCCc1c(-c2ccccc2Oc2ccccc2)ncn1Cc1ccccc1OC |
| 8.09 | inactive | 9.43 | inactive | CCCCc1c(-c2ccccc2Oc2ccccc2)ncn1CCc1ccccc1OC |
| 26.9 | inactive | 13 | inactive | CCCCc1c(-c2ccccc2OC)ncn1Cc1cccc(-c2ccccc2)c1 |
